{"data": "Measured values of several laboratories", "target": "Serine/threonine-protein kinase MRCK beta (CDC42BPB, Homo sapiens, UniProt Q9Y5S2)"}
{"test": "cell-free assay, competition with immobilised ligand", "setting": "5 µM", "remaining binding [%]": 100, "SMILES": "COc1ncc2cc3ccccc3nc2c1C#N"}
{"test": "cell-free assay, competition with immobilised ligand", "setting": "1 µM", "remaining binding [%]": 96, "SMILES": "O=C(O)[C@@H]1[C@@H](Cn2nnc3ccccc3c2=O)CC[C@H]1C(=O)c1ccc(OCCC2CCOCC2)cc1"}
{"test": "binding", "setting": "1 µM", "remaining binding [%]": 97, "SMILES": "CC1CCCN1c1nccc(-c2cnn3ncccc23)n1 (centres unmarked)"}
{"test": "binding, competition with immobilised ligand", "setting": "1 µM", "remaining binding [%]": 92, "SMILES": "O=C(c1ccc(Nc2ncc(Cl)c(-c3ccc(Cl)s3)n2)cc1)N1CCC(N2CCCC2)CC1"}
{"test": "binding", "setting": "1 µM", "remaining binding [%]": 100, "SMILES": "N[C@@H]1CCN(c2nccc(-c3cnn4ncccc34)n2)C1"}
{"test": "binding, competition with immobilised ligand", "setting": "1 µM", "remaining binding [%]": 100, "SMILES": "CNC(=O)[C@@H]1CC[C@@H](n2c(-c3ccc4cnccc4c3)nc3ccc(C(=O)NCc4cccc(C(N)=O)c4)cc32)C1"}
{"test": "cell-free assay, competition with immobilised ligand", "setting": "0.1 µM", "remaining binding [%]": 100, "SMILES": "Nc1c(C(=O)NCc2ccc(C(=O)NCCCC3CCCCC3)cc2)cnn1-c1ccccc1"}
{"test": "binding", "setting": "1 µM", "remaining binding [%]": 94, "SMILES": "c1cnn2ncc(-c3ccnc(N4CCC45COC5)n3)c2c1"}
{"test": "binding, competition with immobilised ligand", "setting": "1 µM", "remaining binding [%]": 77, "SMILES": "CCN1CCN(Cc2ccc(C(=O)Nc3ccc(C)c(Oc4ccc5c(c4)CC(=O)N5)c3)cc2C(F)(F)F)CC1"}
{"test": "binding", "setting": "1 µM", "remaining binding [%]": 100, "SMILES": "CN(C)c1ncc(F)c(-c2cnn3ncccc23)n1"}
{"test": "cell-free assay, competition with immobilised ligand", "setting": "0.1 µM", "remaining binding [%]": 100, "SMILES": "COCCOc1nc(-c2ccc(Cl)nc2)nc2c1CN(C(=O)c1ncn3ccccc13)CC2"}
{"test": "binding, competition with immobilised ligand", "setting": "1 µM", "remaining binding [%]": 56, "SMILES": "O=C(c1ccc(Nc2ncc(Cl)c(-c3cc4ccccc4s3)n2)cc1)N1CCC(N2CCCC2)CC1"}
{"test": "cell-free assay, competition with immobilised ligand", "setting": "0.1 µM", "remaining binding [%]": 99, "SMILES": "CC(C)CC(=O)N1CCc2nc(-c3ccc(Br)cc3)nc(N(C)Cc3ccccc3)c2C1"}
{"test": "binding, competition with immobilised ligand", "setting": "1 µM", "remaining binding [%]": 100, "SMILES": "O=C(NCCCN1CCOCC1)c1ccc(Nc2ncc(Cl)c(-c3ccc(Cl)s3)n2)cc1"}
{"test": "binding, competition with immobilised ligand", "setting": "1 µM", "remaining binding [%]": 95, "SMILES": "O=C(NCC1CCOCC1)c1n[nH]cc1NC(=O)c1c(F)cccc1F"}
{"test": "cell-free assay, competition with immobilised ligand", "setting": "1 µM", "remaining binding [%]": 89, "SMILES": "CO[C@@H](C)c1c(Nc2ccc([C@@H](N(C)C(=O)C3CCS(=O)(=O)CC3)C(F)(F)F)cc2)cnc2cc(Cl)nn12"}
{"test": "binding", "setting": "1 µM", "remaining binding [%]": 100, "SMILES": "Cc1cnn2ncc(-c3ccnc(N(C)C)n3)c2c1"}
{"test": "cell-free assay, competition with immobilised ligand", "setting": "1 µM", "remaining binding [%]": 100, "SMILES": "O=C(Nc1cccnn1)N1CC(C/C=C/c2cncc(Oc3ccc(C(F)(F)F)cn3)n2)C1"}
{"test": "binding", "setting": "1 µM", "remaining binding [%]": 86, "SMILES": "CN(c1nccc(-c2cnn3ncccc23)n1)C1CC1"}
{"test": "cell-free assay, competition with immobilised ligand", "setting": "5 µM", "remaining binding [%]": 22, "SMILES": "FC(F)(F)Oc1cccc(-c2cnc3ccc(-c4ccncc4)nn23)c1"}
